From PubChem
Compounds with a hit are over-represented: about 3.5% of the library has one in this group of screens.
ABHD4 inh: ABHD4 inhibitors, primary screen, biochemical, fluorescence polarization, mouse; AID 720543, 2013; 370,000 compounds, 0.54% hits; inhibition, % at 8.92 µM; purified mABHD4, FP-Rh probe fluorescence polarization;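 active = inhibition exceeding the mean over every tested compound plus 3 SD, cut at about 30% in these data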;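 also: 0% = plate median of compound wells and 100% = S159A mutant with DMSO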
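Assay system: wild-type mouse ABHD4 protein; compound: single nominal dose of 8.92 µM, 0.89% DMSO final; schedule: 45 min + 60 min at 25 °C; measured by: FP readout, ex 525 nm / em 598 nm; evaluation: % inhibition of FP-Rh probe binding versus controls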
HTRA1 inh: HTRA1 serine protease inhibitors, primary screen, biochemical, fluorescence polarization, HTS; recombinant HTRA1, FP-rhodamine activity-based probe; AID 504803, 2011; inhibition, % at 5.96 µM; Q92743; 340,000 compounds, 0.5% hits; in the data active = inhibition above about 36%;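 also: 0% = enzyme with DMSO and 100% = wells lacking enzyme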
Target sequence (Q92743 whole entry, looked up): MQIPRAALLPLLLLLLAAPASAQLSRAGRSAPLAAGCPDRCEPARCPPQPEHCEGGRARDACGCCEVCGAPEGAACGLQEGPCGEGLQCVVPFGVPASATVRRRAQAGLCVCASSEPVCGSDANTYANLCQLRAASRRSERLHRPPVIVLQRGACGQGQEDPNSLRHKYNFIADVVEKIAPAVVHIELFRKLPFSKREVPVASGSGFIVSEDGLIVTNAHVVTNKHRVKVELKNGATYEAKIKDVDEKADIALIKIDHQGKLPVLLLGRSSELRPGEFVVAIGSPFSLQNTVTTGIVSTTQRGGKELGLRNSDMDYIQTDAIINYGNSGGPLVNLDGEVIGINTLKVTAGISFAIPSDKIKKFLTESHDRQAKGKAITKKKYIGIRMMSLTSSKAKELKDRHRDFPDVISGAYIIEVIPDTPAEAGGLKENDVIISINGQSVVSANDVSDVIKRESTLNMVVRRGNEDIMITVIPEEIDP
rCAG RNA binder: binders of r(CAG) RNA repeats, primary screen, biochemical, fluorescence; r(CAG) RNA repeat, TO-PRO-1 dye displacement fluorescence; 370,000 compounds, 1.3% hits; inhibition, % at 3 µM;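 active = inhibition above the plate cutoff, the mean of all test compounds on that plate plus 3 SD, cut at about 35% in these data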;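 also: 0% = DMSO alone and 100% = 100 µM mitoxantrone as full dye displacement; higher means more dye released from RNA so lower well fluorescence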
SIAE primary: human SIAE inhibitors, primary screen, biochemical, fluorescence polarization, FP-Rh probe, 1536-well HTS; Sialate O-acetylesterase (Homo sapiens), Q9HAT2; SIAE FP-Rh probe binding; inhibition, % at 9.66 µM; 370,000 compounds, 0.69% hits;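 active = inhibition above a cutoff: mean of compounds within the control limits plus 3 SD of those, cut at about 17% in these data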;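 also: 0% = plate median of compound wells and 100% = probe without SIAE protein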
TCR-CD3 inh: inhibitors of human TCR-CD3 interaction, primary screen, biochemical, fluorescence, TAMRA-labeled TCR probe | T-cell receptor (TCR) | inhibition, % at 9.4 µM | 360,000 compounds, 0.37% hits; in the data active = inhibition above about 19%;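 also: recombinant mutant TCR 2C K166C tagged with TAMRA read by polarization; 0% = receptor in buffer alone and 100% = receptor with positive control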
PRMT1 inh: PRMT1 methyltransferase inhibitors, primary screen, biochemical, fluorescence polarization; inhibition, % at 2.79 µM; recombinant PRMT1, activity-based probe fluorescence polarization; 370,000 compounds, 1.3% hits; Protein arginine N-methyltransferase 1 (Homo sapiens), Q99873;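 active = inhibition above about 21% made by adding two undisclosed values, limit read from the data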
rCAG binder conf: small molecules binding CAG repeat RNA – biochemical, fluorescence, confirmation | shares compounds with rCAG RNA binder | r(CAG) RNA repeat, TO-PRO-1 dye displacement fluorescence | inhibition, % at 3 µM | 4,300 compounds, 70% hits | AID 652065, 2013;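 active = inhibition above a per-plate cutoff, the mean inhibition of sample wells plus 3 SD, cut at about 35% in these data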;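 also: loss of TO-PRO-1 fluorescence as compound displaces dye from 1x1 AA loop RNA; 0% = DMSO only wells and 100% = 100 µM mitoxantrone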
DNA CAG counter: displacement of TO-PRO-1 from CAG DNA duplex, counter-screen for rCAG RNA repeat binder project, biochemical, fluorescence, TO-PRO-1 dye, d(CAG) DNA oligo; shares compounds with rCAG RNA binder; d(CAG) DNA oligo TO-PRO-1 dye displacement; inhibition, % at 3 µM; 4,300 compounds, 94% hits;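 active = inhibition above its plate's cutoff, the mean test-well inhibition plus 3 SD, cut at about 4.8% in these data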;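 also: 0% = DNA dye mix with DMSO and 100% = 100 µM mitoxantrone; hits displace the dye from DNA and so lower well fluorescence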
dCAG dye DR: inhibitors of DNA CAG/GTC TO-PRO-1 complex, dose response, counter-screen for rCAG RNA repeat binder project, biochemical, fluorescence, TO-PRO-1 dye; shares compounds with rCAG RNA binder; DNA CAG/GTC duplex TO-PRO-1 dye displacement fluorescence; IC50, µM; 250 compounds, 20% hits; in the data active = IC50 below about 10 µM
Numbers without * were called inactive; i = inactive; nt = no result given; ! = not confirmed by another sample.

SMILES	ABHD4 inh	HTRA1 inh	rCAG RNA binder	SIAE primary	TCR-CD3 inh	PRMT1 inh	rCAG binder conf	DNA CAG counter	others
COc1cc(/C=N/N=C2/NC(=O)C(CC(=O)O)S2)ccc1OCc1ccc(Cl)cc1 (stereo unspecified)	-6	-3	54*	5	18	-1	38*	10*
c1ccc(Cn2ccc3ccc(-c4ccc5ccn(Cc6cccc(-c7cccs7)c6)c5c4)cc32)cc1	-1	nt	22	7	nt	2	nt	nt
O=C1CCC[C@H]2C[C@H](NCc3cccnc3)CC[C@]23CCCN13	1	nt	nt	-1	nt	-1	nt	nt
Cc1ccc(C)c(S(=O)(=O)NNC(=O)c2sc(NS(=O)(=O)c3ccccc3)nc2C)c1	8	-3	47*	9	7	0	31	6.4*
O=Cc1ccc(O)cc1O	-1	2	-2	3	6	1	nt	nt
CN(C)S(=O)(=O)c1cccc(C(=O)Nc2cc3c(cc2C(=O)O)OCCCO3)c1	1	5	39*	-9	-7	2	29	5.2*
Cc1cc2ccccn2c1C(=O)c1cc([N+](=O)[O-])cc([N+](=O)[O-])c1	2	3	1	3	-4	1	nt	nt
CCCOc1cccc(C2C(C(=O)c3ccc(C)o3)=C(O)C(=O)N2c2nc(C)c(C(C)=O)s2)c1 (stereo unspecified)	-5	-17	36*	-15	-11	3	57*	18*	dCAG dye DR=i
Cn1c2ccccc2c2cc(/C=N/NC(=O)c3ccc(O)cc3O)ccc21	nt	-19	nt	nt	nt	nt	nt	nt
O=C(O)c1cccc(CSc2nc(-c3ccccc3)cc(C(F)(F)F)n2)c1	-28	-37	62*	8	-1	0	48*	14*
Cc1ccc(Nc2c(-c3ccccc3)nc3cnccn23)cc1	4	2	-3	2	5	-2	nt	nt
CCCCN(C(=O)c1cccc(-n2cccc2)c1)c1c(N)n(CCC)c(=O)[nH]c1=O	3	-6	9	1	9	-2	nt	nt
O=C(C1CCCN1S(=O)(=O)c1ccccc1[N+](=O)[O-])N1CCN(c2ccccc2)CC1 (stereo unspecified)	-14	nt	7	0	nt	6	nt	nt
CC(=O)Nc1ccc(S(=O)(=O)Nc2nc3ccccc3nc2Nc2cccc(O)c2)cc1	18	5	59*	3	2	-4	46*	12*
Cc1ccccc1NC(=O)OCCCN1C(=O)CCC12CCC(C)CC2 (stereo unspecified)	6	nt	0	1	nt	2	nt	nt
C[C@H](CCC(=O)O)[C@H]1CC[C@H]2[C@@H]3CC[C@@H]4C[C@H](O)CC[C@]4(C)[C@H]3C[C@H](O)[C@]12C	-19	0	37*!	0	6	3	40*	6.7*
COc1ccccc1-n1c(SCC(=O)c2ccc(O)cc2O)nc2cc([N+](=O)[O-])ccc21	-61	-50	49*	-63	1	0	47*	22*
COc1ccc(-n2c(SCC(=O)Nc3ccc(S(=O)(=O)Nc4nccs4)cc3)nnc2-c2ccccc2)cc1	-21	nt	78*	-18	nt	4	72*	37*
Cc1cccc2sc(NC(=O)c3cccc(S(=O)(=O)N4CCc5ccccc54)c3)nc12	0	0	3	1	-1	-5	nt	nt
CCCCOc1ccc(C(=O)Nc2ccc(S(=O)(=O)Nc3onc(C)c3C)cc2)cc1	-2	-2	77*	-9	12	0	53*	21*
COc1cccc(/C=N/NC(=O)c2ccc3nc[nH]c3c2)c1O	7	11	3	-42	-19	3	nt	nt
O=C(Nc1ccc(S(=O)(=O)Nc2cnc3ccccc3n2)cc1)c1cccc(OC(F)F)c1	-14	-39	55*	-4	1	8	35*	6.7*
C[C@H](CCC(=O)O)[C@H]1CC[C@H]2[C@@H]3[C@H](O)C[C@@H]4C[C@H](O)CC[C@]4(C)[C@H]3CC[C@]12C	4	-6	37*	-5	8	2	31	4
CCOC(=O)C1(c2ccccc2)CCCNC1=O (stereo unspecified)	-2	1	0	1	-7	0	nt	nt
COc1ccc(S(=O)(=O)/N=C2/C=CC(=O)C(C)=C2C)cc1	nt	-2	nt	nt	nt	nt	nt	nt
SMILES	ABHD4 inh	HTRA1 inh	rCAG RNA binder	SIAE primary	TCR-CD3 inh	PRMT1 inh	rCAG binder conf	DNA CAG counter	others
O=C(O)C(Cc1ccccc1)N1C(=O)/C(=C/c2ccccc2)SC1=S (stereo unspecified)	-3	-23	53*	-3	-4	2	56*	20*
O=C(Nc1cccc([N+](=O)[O-])c1)NC1CCCCN(Cc2cccc(Cl)c2)C1=O (stereo unspecified)	3	nt	6	-3	nt	3	nt	nt
Cc1ccc(N2CC(C(=O)Nc3ccc(S(=O)(=O)Nc4nccs4)cc3)CC2=O)cc1 (stereo unspecified)	-3	3	36*	-5	-3	-2	27	6.7*
CCOC(=O)Cn1cc(CN2C(C(=O)OC)CN(Cc3ccc(F)cc3)CCS2(=O)=O)nn1 (stereo unspecified)	-2	nt	-1	0	nt	2	nt	nt
CCOc1ccc(-n2c(SCC(=O)Nc3ccc(S(=O)(=O)Nc4cc(C)nc(C)n4)cc3)nnc2-c2cccc(C)c2)cc1	-28	nt	47*	-11	nt	-1	47*	16*
CCc1ccc(O)c(N=Cc2cccc(C)c2O)c1	20	26	6	9	0	2	nt	nt
Cc1ccc(Cn2cc(CN(C)S(=O)(=O)c3ccccc3Br)nn2)cc1	5	nt	2	-2	nt	1	nt	nt
O=C(Cn1cc2c(n1)CCCCC2)NCc1ccccc1	2	-3	41*	1	5	-4	6	2
O=C(O)c1[nH]c2ccc(Cl)cc2c1CCN1C(=O)c2ccccc2C1=O	0	-9	50*	-6	6	-3	26	6.3*
CCOc1cc(/C=C2\SC(=Nc3ccccc3)N(c3ccccc3)C2=O)ccc1OCC(=O)O	-17	-10	65*	-10	-1	1	71*	30*	dCAG dye DR=i
O=C(Nc1cccc(C(=O)Nc2ccccc2C(=O)O)c1)c1cccc(Cl)c1	-28	-78	60*	-26	2	3	55*	18*
